Reference: ChEMBL document CHEMBL4689842, “EUbOPEN Chemogenomics Library wave 1” (2021)
Where “and” joins values, the source holds several entries; their conditions need not be identical. Equal entries are not always repeated.

System: Fibroblast
Test: Multiplex assay against human fibroblast
Type: toxicity, cell-based
How it was run: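 Phenotypes for tubulin, mitochondrial mass and membrane permeability are expressed as per cents of healthy-nucleus cells. Cells were stained live at seeding with Hoechst33342, BioTracker Green Microtubule Cytoskeleton Dye, MitoTracker Red and Annexin V Alexa Fluor 680, then imaged after compound addition on a CQ1 microscope at 37°C and 5% CO2. Machine-learning gating in CellPathfinder separated Hoechst high-intensity objects from normal cells, divided normal cells by nuclear state (healthy, pyknosed, fragmented) and divided pyknosed cells into mitotic or apoptotic.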

[1] = 12 h, 10 µM, compound concentration 10 uM, replicate 1
[2] = 12 h, 10 µM, compound concentration 10 uM, replicate 2
[3] = 24 h, 10 µM, compound concentration 10 uM, replicate 1
[4] = 24 h, 10 µM, compound concentration 10 uM, replicate 2
[5] = 12 h, 1 µM, compound concentration 1 uM, replicate 1
[6] = 12 h, 1 µM, compound concentration 1 uM, replicate 2
[7] = 24 h, 1 µM, compound concentration 1 uM, replicate 1
[8] = 24 h, 1 µM, compound concentration 1 uM, replicate 2
[9] = 48 h, 1 µM, compound concentration 1 uM, replicate 1
[10] = 48 h, 1 µM, compound concentration 1 uM, replicate 2
[11] = 48 h, 10 µM, compound concentration 10 uM, replicate 1
[12] = 48 h, 10 µM, compound concentration 10 uM, replicate 2

Cn1c(-c2csc(C3CCN(CC4=NC5N=CC=CC5N4)CC3)n2)nc2ccccc21 (stereo not given) [BAY-070]
Population Apoptotic (%) [1]: 66% and 86%
Population Fragmented Nuclei (%) [1]: 30% and 26%
Population Healthy Nuclei (%) [1]: 53% and 58%
Population Hoechst High Intensity Objects (%) [1]: 11% and 14%
Population Membrane Permeable-Phenotype (%) [1]: 12% and 9%
Population Mitochondria Different-Phenotype (%) [1]: 4%
Population Mitotic Cells (%) [1]: 33% and 13%
Population Normal (%) [1]: 88% and 85%
Population Pyknosed Nuclei (%) [1]: 15%
Total Cell Count [1]: 238 and 282
Population Fragmented Nuclei (%) [2]: 66% and 53%
Population Healthy Nuclei (%) [2]: 21% and 36%
Population Hoechst High Intensity Objects (%) [2]: 33% and 37%
Population Membrane Permeable-Phenotype (%) [2]: 36% and 29%
Population Normal (%) [2]: 66% and 62%
Population Pyknosed Nuclei (%) [2]: 11% and 10%
Total Cell Count [2]: 77 and 75
Population Apoptotic (%) [3]: 51% and 62%
Population Fragmented Nuclei (%) [3]: 23% and 16%
Population Healthy Nuclei (%) [3]: 61% and 67%
Population Hoechst High Intensity Objects (%) [3]: 10% and 13%
Population Membrane Permeable-Phenotype (%) [3]: 9% and 8%
Population Mitotic Cells (%) [3]: 48% and 37%
Population Normal (%) [3]: 89% and 86%
Population Pyknosed Nuclei (%) [3]: 15% and 16%
Total Cell Count [3]: 222 and 285
Population Fragmented Nuclei (%) [4]: 65% and 57%
Population Healthy Nuclei (%) [4]: 23% and 30%
Population Hoechst High Intensity Objects (%) [4]: 41% and 29%
Population Membrane Permeable-Phenotype (%) [4]: 30% and 22%
Population Mitotic Cells (%) [4]: 100% and 42%
Population Normal (%) [4]: 58% and 70%
Population Pyknosed Nuclei (%) [4]: 11%
Population Tubulin-Different-Phenotype (%) [4]: 40% and 50%
Total Cell Count [4]: 74 and 84

COc1cc(-n2cnc3cc(-c4ccc(Cl)cc4)sc3c2=O)ccc1OCCN1CCCC1
Population Apoptotic (%) [5]: 52%
Population Fragmented Nuclei (%) [5]: 32%
Population Healthy Nuclei (%) [5]: 49%
Population Hoechst High Intensity Objects (%) [5]: 13%
Population Membrane Permeable-Phenotype (%) [5]: 23%
Population Mitochondria Different-Phenotype (%) [5]: 13%
Population Mitotic Cells (%) [5]: 47%
Population Normal (%) [5]: 86%
Population Pyknosed Nuclei (%) [5]: 18%
Population Tubulin-Different-Phenotype (%) [5]: 38%
Total Cell Count [5]: 121
Population Apoptotic (%) [6]: 71%
Population Fragmented Nuclei (%) [6]: 11%
Population Healthy Nuclei (%) [6]: 77%
Population Hoechst High Intensity Objects (%) [6]: 16%
Population Membrane Permeable-Phenotype (%) [6]: 10%
Population Mitochondria Different-Phenotype (%) [6]: 44%
Population Mitotic Cells (%) [6]: 28%
Population Normal (%) [6]: 84%
Population Pyknosed Nuclei (%) [6]: 11%
Population Tubulin-Different-Phenotype (%) [6]: 34%
Total Cell Count [6]: 78
Population Apoptotic (%) [1]: 62%
Population Fragmented Nuclei (%) [1]: 33%
Population Healthy Nuclei (%) [1]: 26%
Population Hoechst High Intensity Objects (%) [1]: 14%
Population Membrane Permeable-Phenotype (%) [1]: 21%
Population Mitochondria Different-Phenotype (%) [1]: 53%
Population Mitotic Cells (%) [1]: 37%
Population Normal (%) [1]: 85%
Population Pyknosed Nuclei (%) [1]: 40%
Population Tubulin-Different-Phenotype (%) [1]: 87%
Total Cell Count [1]: 141
Population Apoptotic (%) [2]: 26%
Population Fragmented Nuclei (%) [2]: 22%
Population Healthy Nuclei (%) [2]: 57%
Population Hoechst High Intensity Objects (%) [2]: 8%
Population Membrane Permeable-Phenotype (%) [2]: 34%
Population Mitochondria Different-Phenotype (%) [2]: 93%
Population Mitotic Cells (%) [2]: 73%
Population Normal (%) [2]: 91%
Population Pyknosed Nuclei (%) [2]: 19%
Population Tubulin-Different-Phenotype (%) [2]: 97%
Total Cell Count [2]: 75
Population Apoptotic (%) [7]: 38%
Population Fragmented Nuclei (%) [7]: 36%
Population Healthy Nuclei (%) [7]: 47%
Population Hoechst High Intensity Objects (%) [7]: 17%
Population Membrane Permeable-Phenotype (%) [7]: 17%
Population Mitochondria Different-Phenotype (%) [7]: 5%
Population Mitotic Cells (%) [7]: 61%
Population Normal (%) [7]: 82%
Population Pyknosed Nuclei (%) [7]: 15%
Population Tubulin-Different-Phenotype (%) [7]: 32%
Total Cell Count [7]: 142
Population Apoptotic (%) [8]: 62%
Population Fragmented Nuclei (%) [8]: 16%
Population Healthy Nuclei (%) [8]: 71%
Population Hoechst High Intensity Objects (%) [8]: 10%
Population Membrane Permeable-Phenotype (%) [8]: 6%
Population Mitochondria Different-Phenotype (%) [8]: 25%
Population Mitotic Cells (%) [8]: 37%
Population Normal (%) [8]: 89%
Population Pyknosed Nuclei (%) [8]: 12%
Population Tubulin-Different-Phenotype (%) [8]: 21%
Total Cell Count [8]: 83
Population Apoptotic (%) [3]: 92%
Population Fragmented Nuclei (%) [3]: 32%
Population Healthy Nuclei (%) [3]: 15%
Population Hoechst High Intensity Objects (%) [3]: 16%
Population Membrane Permeable-Phenotype (%) [3]: 25%
Population Mitochondria Different-Phenotype (%) [3]: 43%
Population Mitotic Cells (%) [3]: 7%
Population Normal (%) [3]: 83%
Population Pyknosed Nuclei (%) [3]: 51%
Population Tubulin-Different-Phenotype (%) [3]: 93%
Total Cell Count [3]: 125
Population Apoptotic (%) [4]: 47%
Population Fragmented Nuclei (%) [4]: 24%
Population Healthy Nuclei (%) [4]: 52%
Population Hoechst High Intensity Objects (%) [4]: 14%
Population Membrane Permeable-Phenotype (%) [4]: 42%
Population Mitochondria Different-Phenotype (%) [4]: 89%
Population Mitotic Cells (%) [4]: 52%
Population Normal (%) [4]: 85%
Population Pyknosed Nuclei (%) [4]: 23%
Population Tubulin-Different-Phenotype (%) [4]: 81%
Total Cell Count [4]: 74
Population Apoptotic (%) [9]: 81%
Population Fragmented Nuclei (%) [9]: 39%
Population Healthy Nuclei (%) [9]: 48%
Population Hoechst High Intensity Objects (%) [9]: 18%
Population Membrane Permeable-Phenotype (%) [9]: 9%
Population Mitochondria Different-Phenotype (%) [9]: 4%
Population Mitotic Cells (%) [9]: 18%
Population Normal (%) [9]: 81%
Population Pyknosed Nuclei (%) [9]: 11%
Population Tubulin-Different-Phenotype (%) [9]: 22%
Total Cell Count [9]: 166
Population Apoptotic (%) [10]: 33%
Population Fragmented Nuclei (%) [10]: 36%
Population Healthy Nuclei (%) [10]: 61%
Population Hoechst High Intensity Objects (%) [10]: 15%
Population Membrane Permeable-Phenotype (%) [10]: 16%
Population Mitochondria Different-Phenotype (%) [10]: 3%
Population Mitotic Cells (%) [10]: 66%
Population Normal (%) [10]: 84%
Population Pyknosed Nuclei (%) [10]: 2%
Population Tubulin-Different-Phenotype (%) [10]: 51%
Total Cell Count [10]: 160
Population Apoptotic (%) [11]: 93%
Population Fragmented Nuclei (%) [11]: 52%
Population Healthy Nuclei (%) [11]: 26%
Population Hoechst High Intensity Objects (%) [11]: 37%
Population Membrane Permeable-Phenotype (%) [11]: 23%
Population Mitochondria Different-Phenotype (%) [11]: 47%
Population Mitotic Cells (%) [11]: 6%
Population Normal (%) [11]: 62%
Population Pyknosed Nuclei (%) [11]: 20%
Population Tubulin-Different-Phenotype (%) [11]: 85%
Total Cell Count [11]: 124
Population Apoptotic (%) [12]: 63%
Population Fragmented Nuclei (%) [12]: 36%
Population Healthy Nuclei (%) [12]: 53%
Population Hoechst High Intensity Objects (%) [12]: 32%
Population Mitochondria Different-Phenotype (%) [12]: 30%
Population Mitotic Cells (%) [12]: 36%
Population Normal (%) [12]: 67%
Population Pyknosed Nuclei (%) [12]: 9%
Total Cell Count [12]: 167
